Holding throughout (type): functional
Test [1] deals with P388. Nature of the test: Cytotoxicity against mouse P388 cells by MTT method. Particulars: for EC50: Mus musculus, P388, read-out: ED50 (the source's name). In a few lines: (§1)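 Modified MTT colorimetric assay. P-388 cells were a gift from an outside laboratory; A549 and HT-29 came from ATCC. Cells were treated at eight concentrations of pure compound, 50 to 5 × 10-6 µg/mL. Growth was expressed as percent of control incubations, run in triplicate. ED50 is the dose inhibiting cell growth by 50%.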
(Formazan colour is commonly taken as a measure of viable cells.)

For test [2], the system named is HT-29. Description: Cytotoxicity against human HT29 cells by MTT method. The conditions noted are these: for EC50: Homo sapiens, HT-29, read-out: ED50 (the source's name). In short, it runs like this: as §1
The subject of test [3] is A549. Description: Cytotoxicity against human A549 cells by MTT method. The conditions noted are these: read-out: ED50 (the source's name). In short, it runs like this:
as §1

SMILES strings stand for the structures. Values after ≈ are worked out from the molar mass of the structure shown. Where only a bound is given, the exact number is not on record here.

Consider `C[C@@H]1CC(=O)[C@@]23[C@@H](C)C(C(=O)O)=C[C@]2(C)CC[C@@H]13` [SUBERGORGIC ACID], for which the results for the EC50 in test [1], in test [2] and in test [3] were 13.3 µg/mL (≈ 53.6 µM), over 50 µg/mL and over 50 µg/mL, respectively.
Consider `C[C@H]1CC[C@H]2[C@@H]3CC(=O)[C@H](C)[C@@]13CC2(C)C` [SUBEROSANONE], for which the ED50 in test [1] and in test [2] was under 5 ×10⁻⁶ ug/ml in each case. Also, in test [3], the EC50 stood at 0.036 µg/mL (≈ 0.163 µM).
Consider `C=C1[C@@H](OC(C)=O)C[C@H]2[C@@H]3CC[C@H](C)[C@]12CC3(C)C` [SUBEROSENOL A ACETATE], for which the results for the EC50 in test [1] and in test [3] were 0.0076 µg/mL and 0.08 µg/mL, respectively. Besides, the ED50 in test [2] came to 3.6 ×10⁻⁴ ug/ml.
Regarding `C=C1[C@@H](O)C[C@H]2[C@@H]3CC[C@H](C)[C@]12CC3(C)C` [SUBEROSENOL A], the ED50 in test [1] and in test [2] was under 5 ×10⁻⁶ ug/ml throughout. Moreover, in test [3], the EC50 worked out at 0.0051 µg/mL (≈ 0.0231 µM).
Take `C=C1[C@H](OC(C)=O)C[C@H]2[C@@H]3CC[C@H](C)[C@]12CC3(C)C` [SUBEROSENOL B ACETATE]: the EC50 worked out at 0.074 µg/mL in test [1], 0.005 µg/mL in test [2] and 0.36 µg/mL in test [3].
For `C=C1[C@H](O)C[C@H]2[C@@H]3CC[C@H](C)[C@]12CC3(C)C` [SUBEROSENOL B], the EC50 in test [1] was 3.4 µg/mL (≈ 15.4 µM); in test [2], 2.1 µg/mL (≈ 9.53 µM); in test [3] it was 0.2 µg/mL (≈ 0.908 µM).
